Reference: ChEMBL document CHEMBL3244222, “Synthesis of angiotensin II antagonists containing sarcosine in position 7” (J Med Chem, 1979)
Square brackets hold non-standard residues; d marks the D form. Peptide text beside a SMILES is read from it. Sar = CNCC(=O)O

Key:
[1] = target: Angiotensin II receptor (Rattus norvegicus) (UniProt P29089+P25095+P35351); experiment: Intrinsic myotropic activity at angiotensin 2 receptor in Sprague-Dawley rat uterus relative to [Ile5]angiotensin 2
Summary of the method: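 Isolated uterus from diethylstilbestrol-primed female Sprague-Dawley rats (150-250 g), challenged every 12 min. Activity expressed relative to [Ile5]angiotensin II (MRC Research Standard A, 70/302). Mean ± SEM, with the number of experiments given.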

Angiotensin II receptor = target: T1, Angiotensin II receptor (Rattus norvegicus, UniProt P29089+P25095+P35351); experiment: Antagonist activity at angiotensin 2 receptor in Sprague-Dawley rat uterus assessed as reduction of angiotensin 2-induced response pretreated for 2 mins followed by angiotensin 2 challenge for every 12 mins
T1 sequence (P29089 whole entry): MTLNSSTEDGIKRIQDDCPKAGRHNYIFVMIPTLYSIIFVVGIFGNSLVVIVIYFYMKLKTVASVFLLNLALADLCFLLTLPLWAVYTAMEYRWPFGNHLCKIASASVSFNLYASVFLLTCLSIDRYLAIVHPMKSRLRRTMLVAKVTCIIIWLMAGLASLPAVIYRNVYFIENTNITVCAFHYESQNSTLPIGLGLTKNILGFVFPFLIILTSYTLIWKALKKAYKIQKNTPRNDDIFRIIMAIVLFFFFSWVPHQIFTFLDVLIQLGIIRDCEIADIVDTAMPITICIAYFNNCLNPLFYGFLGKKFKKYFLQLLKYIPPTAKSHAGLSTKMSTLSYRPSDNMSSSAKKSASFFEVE
T1 sequence (P25095 whole entry): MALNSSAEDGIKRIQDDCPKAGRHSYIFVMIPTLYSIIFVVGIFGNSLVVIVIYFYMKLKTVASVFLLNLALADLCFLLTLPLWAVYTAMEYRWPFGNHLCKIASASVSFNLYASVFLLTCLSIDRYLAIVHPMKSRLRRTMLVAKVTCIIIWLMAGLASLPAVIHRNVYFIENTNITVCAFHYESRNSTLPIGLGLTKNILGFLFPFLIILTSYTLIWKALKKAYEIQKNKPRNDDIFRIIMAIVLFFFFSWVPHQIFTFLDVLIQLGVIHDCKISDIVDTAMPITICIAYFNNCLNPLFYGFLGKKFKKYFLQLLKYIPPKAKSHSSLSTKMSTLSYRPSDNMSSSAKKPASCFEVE
T1 sequence (P35351 whole entry): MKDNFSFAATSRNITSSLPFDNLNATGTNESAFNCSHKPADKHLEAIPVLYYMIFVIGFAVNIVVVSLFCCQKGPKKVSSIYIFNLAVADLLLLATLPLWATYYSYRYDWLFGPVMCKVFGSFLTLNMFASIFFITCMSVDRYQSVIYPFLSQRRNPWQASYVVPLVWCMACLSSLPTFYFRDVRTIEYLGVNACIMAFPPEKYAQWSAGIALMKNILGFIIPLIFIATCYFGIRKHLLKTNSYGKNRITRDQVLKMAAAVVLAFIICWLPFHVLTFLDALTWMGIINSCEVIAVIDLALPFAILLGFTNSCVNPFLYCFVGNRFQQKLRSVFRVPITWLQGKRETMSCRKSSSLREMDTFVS

Rattus norvegicus = experiment: Pressor activity in anesthetized vagotomized-ganglionic blocked rat model administered as bolus injection relative to [Ile5]angiotensin 2; type: functional
Summary of the method: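 Anesthetized, vagotomized rats. Ganglion block with mecamylamine hydrochloride, 0.3 mg/100 g subcutaneous in 10% polyvinylpyrrolidone. Analogues given as bolus injections in a 2+2 assay against angiotensin II standard (MRC Research Standard A, 70/302). Mean ± SEM, with the number of experiments given.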

Compound `CC[C@H](C)[C@H](NC(=O)CN(C)C(=O)[C@H](Cc1cnc[nH]1)NC(=O)[C@@H](NC(=O)[C@H](Cc1ccc(O)cc1)NC(=O)[C@@H](NC(=O)[C@H](CCCNC(=N)N)NC(=O)CNC)C(C)C)[C@@H](C)CC)C(=O)O` has an Intrinsic activity [1] of less than 0.1%, a pA2 (Angiotensin II receptor) of 8.1 and an Activity (Rattus norvegicus) of 0.7%.

With `CC[C@H](C)[C@H](NC(=O)[C@@H]1CCCN1C(=O)[C@H](Cc1c[nH]cn1)NC(=O)[C@@H](NC(=O)[C@H](Cc1ccc(O)cc1)NC(=O)[C@@H](NC(=O)[C@H](CCCN=C(N)N)NC(=O)CNC)C(C)C)[C@@H](C)CC)C(=O)O` the Intrinsic activity [1] was less than 0.1% and the Activity (Rattus norvegicus) was 1.1%.

With `CC[C@H](C)[C@H](NC(=O)[C@H](Cc1ccc(O)cc1)NC(=O)[C@@H](NC(=O)[C@H](CCCNC(=N)N)NC(=O)CNC)C(C)C)C(=O)N[C@@H](Cc1cnc[nH]1)C(=O)N(C)CC(=O)N[C@@H](C)C(=O)O` (H-[Sar]RVYIH[Sar]A-OH) the Intrinsic activity [1] was less than 0.1%, the pA2 (Angiotensin II receptor) was 7 and the Activity (Rattus norvegicus) was 0.06%.

For `CC[C@H](C)[C@H](NC(=O)[C@H](Cc1ccc(O)cc1)NC(=O)[C@@H](NC(=O)[C@H](CCCNC(=N)N)NC(=O)CNC)C(C)C)C(=O)N[C@@H](Cc1cnc[nH]1)C(=O)N(C)CC(=O)N[C@@H](Cc1ccccc1)C(=O)O` (H-[Sar]RVYIH[Sar]F-OH), the Intrinsic activity [1] was 22% and the Activity (Rattus norvegicus) was 17%.

With `CC[C@H](C)[C@H](NC(=O)[C@H](Cc1ccc(O)cc1)NC(=O)[C@@H](NC(=O)[C@H](CCCNC(=N)N)NC(=O)CNC)C(C)C)C(=O)N[C@@H](Cc1cnc[nH]1)C(=O)N(C)CC(=O)N[C@@H](CC(C)C)C(=O)O` (H-[Sar]RVYIH[Sar]L-OH) the Intrinsic activity [1] was less than 0.1%, the pA2 (Angiotensin II receptor) was 7.4 and the Activity (Rattus norvegicus) was 0.21%.

For `CC[C@H](C)[C@H](NC(=O)[C@H](Cc1ccc(O)cc1)NC(=O)[C@@H](NC(=O)[C@H](CCCNC(=N)N)NC(=O)CNC)C(C)C)C(=O)N[C@@H](Cc1cnc[nH]1)C(=O)N(C)CC(=O)N[C@@H](CCSC)C(=O)O` (H-[Sar]RVYIH[Sar]M-OH), the Intrinsic activity [1] was less than 0.1%, the pA2 (Angiotensin II receptor) was 7.7 and the Activity (Rattus norvegicus) was 0.82%.

`CC[C@H](C)[C@H](NC(=O)[C@H](Cc1ccc(O)cc1)NC(=O)[C@@H](NC(=O)[C@H](CCCNC(=N)N)NC(=O)CNC)C(C)C)C(=O)N[C@@H](Cc1cnc[nH]1)C(=O)N(C)CC(=O)N[C@H](C(=O)O)[C@@H](C)OC` (H-[Sar]RVYIH[Sar]T(Me)-OH) showed an Intrinsic activity [1] of less than 0.1%, a pA2 (Angiotensin II receptor) of 7.4 and an Activity (Rattus norvegicus) of 0.13%.

With `CCC(C)C(NC(=O)CN(C)C(=O)[C@H](Cc1cnc[nH]1)NC(=O)[C@@H](NC(=O)[C@H](Cc1ccc(O)cc1)NC(=O)[C@@H](NC(=O)[C@H](CCCNC(=N)N)NC(=O)CNC)C(C)C)[C@@H](C)CC)C(=O)O` (mixture of isomers) the Intrinsic activity [1] was 0.7%, the pA2 (Angiotensin II receptor) was 8.4 and the Activity (Rattus norvegicus) was 12.5%.
